This note sets out measurements from ChEMBL document CHEMBL1132709, “Novel cyclopropapyrroloindole derivative (AT-3510) bearing methoxycarbonyl and trifluoromethyl groups” (J Med Chem, 1999).

Assay [1] has as its system Mus musculus. Briefly: In vivo antitumor activity (3.13 mg/kg) is the measure of tumor growth inhibition of human tumor xenograft NUGC-3 (stomach) implanted sc in mice. Format: functional. The essentials:
(§1)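 Tumor fragments (2–3 mm3) implanted sc into female BALB/cA Jcl-nu mice on day 0; single iv dose given once tumor volume reached about 100 mm3. Read-out is maximum tumor growth inhibition, as percentage versus untreated group.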
For orientation: A xenograft is tissue or cells of one species grown in another, often human tumour cells in immunodeficient mice.

For assay [2], the system named is Mus musculus. In words: In vivo concentration required to inhibit the Colon 26 murine […] cell growth by 50%. In kind it is functional.
Assay [3] is described as follows: Ratio between max dose within 10% body weight loss and tumor growth inhibition. In kind it is functional. The procedure, abridged: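 Ratio of maximum dose within 10% body weight loss to the dose giving 50% tumor growth inhibition, in sc Colon 26-bearing mice dosed iv.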
The test system of assay [4] is Mus musculus. Briefly: In vivo antitumor activity (3.13 mg/kg) is the measure of tumor growth inhibition of human tumor xenograft WiDr (colon) implanted sc in mice. Format: functional. The procedure, abridged:
as §1

The test system of assay [5] is Mus musculus. In words: In vivo antitumor activity (3.13 mg/kg) is the measure of tumor growth inhibition of human tumor xenograft HCT116 (colon) implanted sc in mice. Format: functional. The essentials: as §1
Assay [6] concerns Mus musculus. In words: In vivo antitumor activity (3.13 mg/kg) is the measure of tumor growth inhibition of human tumor xenograft DLD-1 (colon) implanted sc in mice. In kind it is functional. The procedure, abridged:
as §1

The test system of assay [7] is Mus musculus. Briefly: In vivo antitumor activity is the measure of tumor growth inhibition of Colon 26 murine […] cells. In kind it is functional. The essentials: (§2)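 Colon 26 cells (10^6/mouse) inoculated sc into male CDF1 mice on day 0; single iv dose on day 7. Tumor growth inhibition expressed as percentage versus untreated group.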
Assay [8] deals with Mus musculus. Briefly: In vivo antitumor activity (0.716 mg/kg) is the measure of tumor growth inhibition of human tumor xenograft NUGC-3 (stomach) implanted sc in mice. In kind it is functional. The essentials: (§3)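 Tumor fragments (2–3 mm3) implanted sc into female BALB/cA Jcl-nu mice on day 0. A single iv dose was given once tumor volume reached about 100 mm3. Read-out is percentage of maximum tumor growth inhibition versus the untreated group.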

Assay [9] relates to Mus musculus. In words: In vivo antitumor activity (1 mg/kg) is the measure of tumor growth inhibition of human tumor xenograft WiDr (colon) implanted sc in mice. Format: functional. The procedure, abridged: as §3
Assay [10] deals with Mus musculus. Briefly: In vivo antitumor activity (1 mg/kg) is the measure of tumor growth inhibition of human tumor xenograft HCT116 (colon) implanted sc in mice. Format: functional. The essentials: as §3
In assay [11] the test system is Mus musculus. Briefly: In vivo antitumor activity (1 mg/kg) is the measure of tumor growth inhibition of human tumor xenograft DLD-1 (colon) implanted sc in mice. In kind it is functional. The procedure, abridged:
as §3

Another assay deals with HeLa. Briefly: Concentration required to inhibit the growth of HeLaS3 human uterine cervix carcinoma cells by 50%. In kind it is functional, cell-based.
Assay [12] deals with Mus musculus. In words: In vivo antitumor activity (0.0884 mg/Kg) is the measure of tumor growth inhibition of colon 26 murine […] cells. Format: functional. The essentials: as §2
For assay [13], the system named is Mus musculus. Briefly: In vivo concentration required to inhibit the colon 26 murine […] cell growth by 50%. Format: functional.
Assay [14] concerns Mus musculus. Briefly: In vivo antitumor activity (0.800 mg/kg) is the measure of tumor growth inhibition of human tumor xenograft NUGC-3 (stomach) implanted sc in mice. In kind it is functional. The procedure, abridged: as §1
In assay [15] the test system is Mus musculus. Briefly: In vivo antitumor activity (0.845 mg/kg) is the measure of tumor growth inhibition of human tumor xenograft DLD-1 (colon) implanted sc in mice. Format: functional. The procedure, abridged:
as §1

Assay [16] relates to Mus musculus. In words: In vivo antitumor activity (0.845 mg/kg) is the measure of tumor growth inhibition of human tumor xenograft HCT116 (colon) implanted sc in mice. Format: functional. The procedure, abridged: as §1
In assay [17] the test system is Mus musculus. Briefly: In vivo antitumor activity (1 mg/Kg) is the measure of tumor growth inhibition of colon 26 murine […] cells. In kind it is functional. The essentials: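 Colon 26 cells (10^6/mouse) inoculated sc into male CDF1 mice on day 0; drug given iv on day 7. Read-out is percentage tumor growth inhibition versus the untreated group.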

The subject of assay [18] is Mus musculus. In words: In vivo antitumor activity (0.125 mg/Kg) is the measure of tumor growth inhibition in mice bearing S180 murine sarcoma cells. Format: functional, CCRF S-180.
In the next assay the test system is P338. In words: In vitro concentration required to inhibit the growth of […] murine leukemia cells by 50%. Format: functional, cell-based. Particulars: Mus musculus.
Assay [19] deals with Mus musculus. Briefly: In vivo antitumor activity (0.125 mg/Kg) is the measure of increase in life span of mice bearing P388 murine leukemia cells. In kind it is functional.

≈ marks a conversion by molar mass, not a printed value.

The TGI is how far tumour growth fell short of that in controls. Higher therefore signals much slowing of growth. `COC(=O)c1c(C(F)(F)F)[nH]c2c(OC(=O)N3CCN(C)CC3)cc3c(c12)[C@H](CCl)CN3C(=O)c1cc2cc(NC(=O)c3cc4cccc(OC)c4o3)ccc2[nH]1`: the TGI amounted to 100% with Mus musculus [1]; 86% in the assay on Mus musculus [4]; 90% in the assay with Mus musculus [5]; 83% in the assay with Mus musculus [6]; 95% with Mus musculus [7]. Further, the TGI50 with Mus musculus [2] is 0.265 mg/kg. The Ratio in assay [3] amounted to 7.6.

Turning to `COC(=O)c1c(C)[nH]c2c(OC(=O)N3CCN(C)CC3)cc3c(c12)[C@H](CBr)CN3C(=O)c1cc2cc(OC)c(OC)c(OC)c2[nH]1` [PIBROZELESIN], the Ratio in assay [3] came out at 3.4. In addition, the TGI is listed as 91% in the assay on Mus musculus [8], 59% in the assay with Mus musculus [9], 73% with Mus musculus [10] and 65% in the assay on Mus musculus [11].

A word on the IC50: it is the midpoint of a concentration-inhibition curve. A high value points to weaker potency. The molecule `Cc1c[nH]c2c1[C@@]13C[C@@H]1CN(C(=O)c1cc4cc(NC(=O)c5cc6ccccc6o5)ccc4[nH]1)C3=CC2=O` [ADOZELESIN] registered an IC50 in the assay with HeLa of 0.0364 ng/mL (≈ 0.0724 nM). The Ratio in assay [3] amounted to 2. The same molecule returned a TGI with Mus musculus [12] of 79%. Further, in the assay with Mus musculus [13], the TGI50 was 0.0444 mg/kg.

For `COC(=O)c1c(C(F)(F)F)[nH]c2c(OC(=O)N3CCN(C)CC3)cc3c(c12)[C@H](CCl)CN3C(=O)c1cc2cc(NC(=O)c3cc4ccccc4cn3)ccc2[nH]1`, in the assay with Mus musculus [2], the TGI50 turned out to be 0.082 mg/kg. Further, the Ratio in assay [3] came out at 6.1. Besides, the TGI is listed as 97% with Mus musculus [14], 76% in the assay on Mus musculus [15], 77% in the assay on Mus musculus [16] and 93% with Mus musculus [7].

For `COC(=O)c1c(C(F)(F)F)[nH]c2c(O)cc3c(c12)[C@H](CCl)CN3C(=O)c1cc2cc(-c3cc4ccccc4o3)ccc2[nH]1` (racemic), the IC50 in the assay on HeLa turned out to be 3.6 ng/mL (≈ 5.92 nM). The molecule also yielded a TGI in the assay with Mus musculus [17] of 84%.

Broadly, the ILS is how much longer treated animals lived than controls. For the molecule `Cc1c[nH]c2c1[C@@]13C[C@@H]1CN(C(=O)c1cc4cc(NC(=O)c5cc6ccccc6[nH]5)ccc4[nH]1)C3=CC2=O` (racemic), in the assay with Mus musculus [18], the TGI was found to be 86%. This molecule also registered an IC50 in the assay with P338 of 0.028 ng/mL (≈ 0.0558 nM). The ILS in the assay on Mus musculus [19] was 210%.
